ChEMBL document CHEMBL1143542, “Structure-activity relationships of bivalent aminoglycosides and evaluation of their microbiological activities” (2005)
Values after ≈ are worked out from the molar mass of the structure shown.

Assays:
Pseudomonas aeruginosa [1] = assay: Susceptibility testing against Pseudomonas aeruginosa PAE_NUH03; R=Resistant; type: functional, organism-based
Summary of the method: (§1)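 Disk diffusion susceptibility profiling of P. aeruginosa reference and clinical isolates against empirically used antipseudomonal antibiotics. Each isolate was categorised as susceptible, intermediate or resistant.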

Pseudomonas aeruginosa [2] = assay: Susceptibility testing against Pseudomonas aeruginosa PAE_NUH06; R=Resistant; type: functional, organism-based; summary of the method: as §1
Pseudomonas aeruginosa [3] = assay: Susceptibility testing against Pseudomonas aeruginosa ATCC 27853; S=Susceptible; type: functional, organism-based
Summary of the method: (§2)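 Disk diffusion susceptibility profiling against a panel of empirically used antipseudomonal antibiotics. Each strain was categorised as susceptible (S) or intermediate (I).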

Pseudomonas aeruginosa [4] = assay: Susceptibility testing against Pseudomonas aeruginosa PAE_NUH20; S=Susceptible; type: functional, organism-based; summary of the method: as §2
Pseudomonas aeruginosa [5] = assay: Susceptibility testing against Pseudomonas aeruginosa PAE_NUH07; I=Intermediate; type: functional, organism-based; summary of the method: as §1
Pseudomonas aeruginosa [6] = assay: Susceptibility testing against Pseudomonas aeruginosa PAE_NUH01; R=Resistant; type: functional, organism-based; summary of the method: as §1
Pseudomonas aeruginosa [7] = assay: Susceptibility testing against Pseudomonas aeruginosa PAE_NUH05; R=Resistant; type: functional, organism-based; summary of the method: as §1
Pseudomonas aeruginosa [8] = assay: Susceptibility testing against Pseudomonas aeruginosa PAE_NUH21; S=Susceptible; type: functional, organism-based; summary of the method: as §2
Pseudomonas aeruginosa [9] = assay: Susceptibility testing against Pseudomonas aeruginosa PAE_NUH19; S=Susceptible; type: functional, organism-based; summary of the method: as §2
Pseudomonas aeruginosa [10] = assay: Susceptibility testing against Pseudomonas aeruginosa PAE_NUH25; S=Susceptible; type: functional, organism-based; summary of the method: as §2
Pseudomonas aeruginosa [11] = assay: Susceptibility testing against Pseudomonas aeruginosa PAE_NUH04; R=Resistant; type: functional, organism-based; summary of the method: as §1
Pseudomonas aeruginosa [12] = assay: Susceptibility testing against Pseudomonas aeruginosa PAE_NUH22; S=Susceptible; type: functional, organism-based; summary of the method: as §2
Pseudomonas aeruginosa [13] = assay: Susceptibility testing against Pseudomonas aeruginosa PAE_NUH02; R=Resistant; type: functional, organism-based; summary of the method: as §1
Pseudomonas aeruginosa [14] = assay: Susceptibility testing against Pseudomonas aeruginosa PAE_NUH17; S=Susceptible; type: functional, organism-based; summary of the method: as §2
Pseudomonas aeruginosa [15] = assay: Susceptibility testing against Pseudomonas aeruginosa PAE_NUH18; S=Susceptible; type: functional, organism-based; summary of the method: as §2
Pseudomonas aeruginosa [16] = assay: Susceptibility testing against Pseudomonas aeruginosa PAE_NUH24; S=Susceptible; type: functional, organism-based; summary of the method: as §2
Pseudomonas aeruginosa [17] = assay: Susceptibility testing against Pseudomonas aeruginosa PAE_NUH23; S=Susceptible; type: functional, organism-based; summary of the method: as §2
Pseudomonas aeruginosa [18] = assay: Susceptibility testing against Pseudomonas aeruginosa PAE_NUH06; S=Susceptible; type: functional, organism-based; summary of the method: as §2
Pseudomonas aeruginosa [19] = assay: Susceptibility testing against Pseudomonas aeruginosa PAE_NUH02; S=Susceptible; type: functional, organism-based; summary of the method: as §2
Pseudomonas aeruginosa [20] = assay: Susceptibility testing against Pseudomonas aeruginosa PAE_NUH03; S=Susceptible; type: functional, organism-based; summary of the method: as §2
Pseudomonas aeruginosa [21] = assay: Susceptibility testing against Pseudomonas aeruginosa PAE_NUH05; S=Susceptible; type: functional, organism-based; summary of the method: as §2
Pseudomonas aeruginosa [22] = assay: Susceptibility testing against Pseudomonas aeruginosa PAE_NUH01; S=Susceptible; type: functional, organism-based; summary of the method: as §2
Pseudomonas aeruginosa [23] = assay: Susceptibility testing against Pseudomonas aeruginosa PAE_NUH07; S=Susceptible; type: functional, organism-based; summary of the method: as §2
Pseudomonas aeruginosa [24] = assay: Susceptibility testing against Pseudomonas aeruginosa PAE_NUH04; S=Susceptible; type: functional, organism-based; summary of the method: as §2
Pseudomonas aeruginosa [25] = assay: Minimum inhibitory concentration against Pseudomonas aeruginosa PAE_NUH24; type: functional
Summary of the method: (§3)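 Broth microdilution following CLSI M100-S12. Stocks were 10 mg/mL in water, diluted in Mueller–Hinton broth to a top level of 128, then serially 2-fold in plates. Bacteria in cation-adjusted Mueller–Hinton broth were mixed 1:1 with drug and incubated 16–20 h at 35 °C. MIC was the lowest concentration with no visible growth. Run in duplicate with no-antibiotic and no-inoculum (sterility) controls.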

Pseudomonas aeruginosa [26] = assay: Minimum inhibitory concentration against Pseudomonas aeruginosa PAE_NUH22; type: functional; summary of the method: as §3
Pseudomonas aeruginosa [27] = assay: Minimum inhibitory concentration against Pseudomonas aeruginosa PAE_NUH23; type: functional; summary of the method: as §3
Pseudomonas aeruginosa [28] = assay: Minimum inhibitory concentration against Pseudomonas aeruginosa PAE_NUH18; type: functional; summary of the method: as §3
Pseudomonas aeruginosa [29] = assay: In vitro minimum inhibitory concentration against Pseudomonas aeruginosa ATCC 27853; type: functional; summary of the method: as §3
Pseudomonas aeruginosa [30] = assay: Minimum inhibitory concentration against Pseudomonas aeruginosa PAE_NUH20; type: functional; summary of the method: as §3
Escherichia coli = assay: In vitro minimum inhibitory concentration against Escherichia coli ATCC 25922; type: functional; summary of the method: as §3
Enterococcus faecalis = assay: In vitro minimum inhibitory concentration against Enterococcus faecalis 29212; type: functional; summary of the method: as §3
Staphylococcus aureus [31] = assay: In vitro minimum inhibitory concentration against Staphylococcus aureus MRSA 3359; type: functional; summary of the method: as §3
Pseudomonas aeruginosa [32] = assay: Minimum inhibitory concentration against Pseudomonas aeruginosa PAE_NUH05; type: functional; summary of the method: as §3
Pseudomonas aeruginosa [33] = assay: Minimum inhibitory concentration against Pseudomonas aeruginosa PAE_NUH04; type: functional; summary of the method: as §3
Pseudomonas aeruginosa [34] = assay: Minimum inhibitory concentration against Pseudomonas aeruginosa PAE_NUH17; type: functional; summary of the method: as §3
Pseudomonas aeruginosa [35] = assay: Minimum inhibitory concentration against Pseudomonas aeruginosa PAE_NUH06; type: functional; summary of the method: as §3
Pseudomonas aeruginosa [36] = assay: In vitro minimum inhibitory concentration against Pseudomonas aeruginosa PAO-1 Minimum inhibitory concentration against Pseudomonas aeruginosa PAO-1; type: functional; summary of the method: as §3
Pseudomonas aeruginosa [37] = assay: Minimum inhibitory concentration against Pseudomonas aeruginosa PAE_NUH03; type: functional; summary of the method: as §3
Pseudomonas aeruginosa [38] = assay: Minimum inhibitory concentration against Pseudomonas aeruginosa PAE_NUH01; type: functional; summary of the method: as §3
Pseudomonas aeruginosa [39] = assay: Minimum inhibitory concentration against Pseudomonas aeruginosa PAE_NUH25; type: functional; summary of the method: as §3
Pseudomonas aeruginosa [40] = assay: Minimum inhibitory concentration against Pseudomonas aeruginosa PAE_NUH19; type: functional; summary of the method: as §3
Pseudomonas aeruginosa [41] = assay: Minimum inhibitory concentration against Pseudomonas aeruginosa PAE_NUH02; type: functional; summary of the method: as §3
Pseudomonas aeruginosa [42] = assay: Minimum inhibitory concentration against Pseudomonas aeruginosa PAE_NUH21; type: functional; summary of the method: as §3
Pseudomonas aeruginosa [43] = assay: Minimum inhibitory concentration against Pseudomonas aeruginosa PAE_NUH07; type: functional; summary of the method: as §3
Pseudomonas aeruginosa [44] = assay: Minimum inhibitory concentration against Pseudomonas aeruginosa ATCC 27853; type: functional; summary of the method: as §3
Staphylococcus aureus [45] = assay: In vitro minimum inhibitory concentration against Staphylococcus aureus ATCC 29213; type: functional; summary of the method: as §3

CC(C)(O/N=C(\C(=O)N[C@@H]1C(=O)N2C(C(=O)[O-])=C(C[n+]3ccccc3)CS[C@H]12)c1csc(N)n1)C(=O)O
Activity (Pseudomonas aeruginosa [1]): Resistant | Activity (Pseudomonas aeruginosa [2]): Resistant | Activity (Pseudomonas aeruginosa [3]): Susceptible | Activity (Pseudomonas aeruginosa [4]): Susceptible | Activity (Pseudomonas aeruginosa [5]): I | Activity (Pseudomonas aeruginosa [6]): Resistant | Activity (Pseudomonas aeruginosa [7]): Resistant | Activity (Pseudomonas aeruginosa [8]): Susceptible | Activity (Pseudomonas aeruginosa [9]): Susceptible | Activity (Pseudomonas aeruginosa [10]): Susceptible | Activity (Pseudomonas aeruginosa [11]): Resistant | Activity (Pseudomonas aeruginosa [12]): Susceptible | Activity (Pseudomonas aeruginosa [13]): Resistant | Activity (Pseudomonas aeruginosa [14]): Susceptible | Activity (Pseudomonas aeruginosa [15]): Susceptible | Activity (Pseudomonas aeruginosa [16]): Susceptible | Activity (Pseudomonas aeruginosa [17]): Susceptible

CC(O)[C@H]1C(=O)N2C(C(=O)O)=C(SCCNC=N)C[C@H]12 (single isomer, unassigned)
Activity (Pseudomonas aeruginosa [18]): Susceptible | Activity (Pseudomonas aeruginosa [3]): Susceptible | Activity (Pseudomonas aeruginosa [4]): Susceptible | Activity (Pseudomonas aeruginosa [19]): Susceptible | Activity (Pseudomonas aeruginosa [20]): Susceptible | Activity (Pseudomonas aeruginosa [8]): Susceptible | Activity (Pseudomonas aeruginosa [9]): Susceptible | Activity (Pseudomonas aeruginosa [10]): Susceptible | Activity (Pseudomonas aeruginosa [12]): Susceptible | Activity (Pseudomonas aeruginosa [14]): Susceptible | Activity (Pseudomonas aeruginosa [15]): Susceptible | Activity (Pseudomonas aeruginosa [21]): Susceptible | Activity (Pseudomonas aeruginosa [22]): Susceptible | Activity (Pseudomonas aeruginosa [16]): Susceptible | Activity (Pseudomonas aeruginosa [17]): Susceptible | Activity (Pseudomonas aeruginosa [23]): Susceptible | Activity (Pseudomonas aeruginosa [24]): Susceptible

NC[C@H]1O[C@H](O[C@H]2[C@H](OC[C@H](O)CNCCCCNC[C@@H](O)CO[C@@H]3[C@@H](O)[C@H](N)C[C@H](N)[C@H]3O[C@H]3O[C@H](CN)[C@@H](O)[C@H](O)[C@H]3N)[C@@H](O)[C@H](N)C[C@@H]2N)[C@H](N)[C@@H](O)[C@@H]1O
MIC (Pseudomonas aeruginosa [25]): 16 µg/mL (≈ 18.9 µM) | MIC (Pseudomonas aeruginosa [26]): 16 µg/mL (≈ 18.9 µM) | MIC (Pseudomonas aeruginosa [27]): 16 µg/mL (≈ 18.9 µM) | MIC (Pseudomonas aeruginosa [28]): 8 µg/mL (≈ 9.47 µM) | MIC (Pseudomonas aeruginosa [29]): 4 µg/mL (≈ 4.73 µM) | MIC (Pseudomonas aeruginosa [30]): 16 µg/mL (≈ 18.9 µM) | MIC (Escherichia coli): 4 µg/mL (≈ 4.73 µM) | MIC (Enterococcus faecalis): > 50 µg/mL | MIC (Staphylococcus aureus [31]): 16 µg/mL (≈ 18.9 µM) | MIC (Pseudomonas aeruginosa [32]): 3.1 µg/mL (≈ 3.67 µM) | MIC (Pseudomonas aeruginosa [33]): 3.1 µg/mL (≈ 3.67 µM) | MIC (Pseudomonas aeruginosa [34]): 32 µg/mL (≈ 37.9 µM) | MIC (Pseudomonas aeruginosa [35]): 6.3 µg/mL (≈ 7.46 µM) | MIC (Pseudomonas aeruginosa [36]): 2 µg/mL (≈ 2.37 µM) | MIC (Pseudomonas aeruginosa [37]): 6.3 µg/mL (≈ 7.46 µM) | MIC (Pseudomonas aeruginosa [38]): 6.3 µg/mL (≈ 7.46 µM) | MIC (Pseudomonas aeruginosa [39]): 8 µg/mL (≈ 9.47 µM) | MIC (Pseudomonas aeruginosa [40]): 8 µg/mL (≈ 9.47 µM) | MIC (Pseudomonas aeruginosa [41]): 6.3 µg/mL (≈ 7.46 µM) | MIC (Pseudomonas aeruginosa [42]): 16 µg/mL (≈ 18.9 µM) | MIC (Pseudomonas aeruginosa [43]): 3.1 µg/mL (≈ 3.67 µM) | MIC (Pseudomonas aeruginosa [44]): 1 µg/mL (≈ 1.18 µM) | MIC (Staphylococcus aureus [45]): 1 µg/mL (≈ 1.18 µM)
